The values that follow come from ChEMBL document CHEMBL2390837, “Synthesis, cytotoxic activity and DNA-interaction studies of novel anthraquinone-thiosemicarbazones with tautomerizable methylene group” (Eur J Med Chem, 2013).

The subject of one test is Escherichia coli. As to the kind of experiment: Induction of Escherichia coli XL1 blue pUC18 DNA cleavage assessed as conversion of supercoiled DNA to relaxed circular DNA at 2 mM after 90 mins by agarose gel electrophoresis. In outline: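 Supercoiled pUC18 (262 ng, from E. coli XL1 blue) incubated with 2 mM compound in 20 μL of 40 mM bicarbonate buffer pH 8.4 at 37 °C for 90 min. Reaction stopped with loading buffer. Analyzed on 1% agarose in TAE pH 8.24 at 80 V and stained with ethidium bromide (0.5 µg/mL).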

The test system of test [1] is DNA. As to the kind of experiment: Binding affinity to calf thymus DNA at 20 to 80 uM after 1.5 hrs by UV-vis spectrophotometric analysis. The note with it: Bos taurus. The test is classed as nucleic-acid assay. In outline: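 UV–Vis spectra (200–800 nm, 1 cm cells) of compound at 20, 40, 60 or 80 μM, with or without 0.12 mM CT-DNA. CT-DNA was dissolved in 10 mM Tris-HCl pH 7.9. Mixtures were in 40 mM bicarbonate buffer pH 8.4, incubated 1.5 h at 37 °C with occasional vortexing.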

The test system of test [2] is Radical scavenging activity. As to the kind of experiment: Antioxidant activity assessed as DPPH radical scavenging activity after 30 mins by spectrophotometric analysis. Type of test: functional. Put shortly: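 Test solutions at 8–1000 μM in methanol mixed 1:1 by volume with 200 μM DPPH in methanol, kept 30 min in the dark at room temperature. Absorbance read at 517 nm against blanks without DPPH. Percent scavenging = (A_DPPH − A_sample)/A_DPPH × 100. IC50 (concentration halving DPPH absorbance) read from a plot of % versus concentration. Ascorbic acid and BHT used as standards.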
On the technique in general: The DPPH test is a chemical assay of radical scavenging.

Test [3] relates to HeLa. The experiment in a line: Induction of apoptosis in human HeLa cells at IC90 after 24 hrs by propidium iodide staining-based FACS flow cytometric analysis in presence of caspase-9 inhibitor Z-LEHD-FMK. The test is classed as functional, cell-based. (A flow cytometer gives signals particle by particle.)
Test [4] concerns HeLa. As to the kind of experiment: Induction of apoptosis in human HeLa cells at IC90 after 24 hrs by propidium iodide staining-based FACS flow cytometric analysis in presence of caspase-8 inhibitor Z-IETD-FMK. Type of test: functional, cell-based.
Test [5] has as its system HeLa. As to the kind of experiment: Induction of apoptosis in human HeLa cells at IC90 after 24 hrs by propidium iodide staining-based FACS flow cytometric analysis in presence of caspase-3 inhibitor Z-DEVD-FMK. Type of test: functional, cell-based.
In test [6] the test system is HeLa. As to the kind of experiment: Cell cycle arrest in human HeLa cells assessed as accumulation at subG1 phase after 24 hrs by propidium iodide staining-based FACS flow cytometric analysis. Type of test: functional.
The subject of test [7] is HeLa. The experiment in a line: Cell cycle arrest in human HeLa cells assessed as accumulation at G2/M phase at 2 times IC50 after 24 hrs by propidium iodide staining-based FACS flow cytometric analysis (reference value: 21.66%). The test is classed as functional.
Test [8] concerns HeLa. The experiment in a line: Cell cycle arrest in human HeLa cells assessed as accumulation at S phase at 2 times IC50 after 24 hrs by propidium iodide staining-based FACS flow cytometric analysis (reference value: 16.22%). The test is classed as functional.
Test [9] concerns HeLa. The experiment in a line: Cell cycle arrest in human HeLa cells assessed as accumulation at G1 phase at 2 times IC50 after 24 hrs by propidium iodide staining-based FACS flow cytometric analysis (reference value: 51.97%). The test is classed as functional.
Test [10] has as its system HeLa. The experiment in a line: Cell cycle arrest in human HeLa cells assessed as accumulation at subG1 phase at 2 times IC50 after 24 hrs by propidium iodide staining-based FACS flow cytometric analysis (reference value: 9.10%). The test is classed as functional.
The test system of test [11] is HeLa. The experiment in a line: Cell cycle arrest in human HeLa cells assessed as accumulation at G2/M phase at IC50 after 24 hrs by propidium iodide staining-based FACS flow cytometric analysis (reference value: 21.66%). The test is classed as functional.
In test [12] the test system is HeLa. As to the kind of experiment: Cell cycle arrest in human HeLa cells assessed as accumulation at S phase at IC50 after 24 hrs by propidium iodide staining-based FACS flow cytometric analysis (reference value: 16.22%). The test is classed as functional.
The subject of test [13] is HeLa. As to the kind of experiment: Cell cycle arrest in human HeLa cells assessed as accumulation at G1 phase at IC50 after 24 hrs by propidium iodide staining-based FACS flow cytometric analysis (reference value: 51.97%). Type of test: functional.
The subject of test [14] is HeLa. As to the kind of experiment: Cell cycle arrest in human HeLa cells assessed as accumulation at subG1 phase at IC50 after 24 hrs by propidium iodide staining-based FACS flow cytometric analysis (reference value: 9.10%). The test is classed as functional.
The subject of a further test is MRC5. As to the kind of experiment: Cytotoxicity against human MRC5 cells after 72 hrs by MTT assay. Type of test: cell-based. The note with it: MRC5, 72 h. In outline: (§1)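 Cells seeded in 96-well plates: HeLa 2000, MDA-MB-361 7000, MDA-MB-453 3000, K562, A549 and MRC-5 5000 per well. Compounds added at 5–100 μM (final), DMSO ≤0.5%, in RPMI-1640 with 10% FBS. Added after 24 h, except K562 at 2 h after seeding. Exposure 72 h, then MTT 4 h at 37 °C, SDS solubilization, A570 read. IC50 is the mean ± SD of three independent experiments.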

The test system of a further test is A549. The experiment in a line: Cytotoxicity against human A549 cells after 72 hrs by MTT assay. Type of test: functional, cell-based. The following applies: A549, 72 h. Put shortly:
as §1
(Tetrazolium dyes change colour on reduction, which living cells bring about.)

Another test concerns K562. The experiment in a line: Cytotoxicity against human K562 cells after 72 hrs by MTT assay. Type of test: functional, cell-based. The following applies: K562, 72 h. In outline: as §1
For the next test, the system named is MDA-MB-361. As to the kind of experiment: Cytotoxicity against human MDA-MB-361 cells after 72 hrs by MTT assay. Type of test: functional, cell-based. The note with it: MDA-MB-361, 72 h. In outline:
as §1

A further test relates to MDA-MB-453. The experiment in a line: Cytotoxicity against human MDA-MB-453 cells after 72 hrs by MTT assay. Type of test: functional, cell-based. The note with it: MDA-MB-453, 72 h. Put shortly: as §1
The subject of test [15] is HeLa. As to the kind of experiment: Cytotoxicity against human HeLa cells after 72 hrs by MTT assay. Type of test: functional, cell-based. Put shortly:
as §1

Test [16] has as its system DNA. The experiment in a line: Binding affinity to calf thymus DNA after 1.5 hrs by spectroscopic titration. Type of test: nucleic-acid assay. The note with it: Bos taurus. Put shortly:
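Absorbance titration in 40 mM bicarbonate buffer pH 8.4. Compound held fixed at 40 μM, CT-DNA varied at (0.2–1.6) × 10⁻⁴ M. Mixtures incubated 1.5 h at 37 °C, then UV–Vis spectra recorded from 200 to 800 nm. K_B taken from a plot of [DNA]/(εA − εF) versus [DNA].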

The structures appear in SMILES notation. Calls of active or inactive are those of the source. No cut-off for these calls is given here.

In the case of `CCOC(=O)/C(CC(=O)c1cccc2c1C(=O)c1ccccc1C2=O)=N\NC(=S)NCc1cccs1`, in the test on Escherichia coli, the outcome was inactive. Also, the result in the test with DNA [1], in the test on HeLa [3], in the test on HeLa [4] and in the test on HeLa [5] was Active. For the same compound, the IC50 in test [2] was 66.5 µM; with MRC5, 24.4 µM; in the test on A549, 12.9 µM; in the test with K562, 2.8 µM; in the test on MDA-MB-361, 25.4 µM; in the test with MDA-MB-453 it was 13.5 µM. This compound had a concentration for half-maximal inhibition (IC50) in the test with HeLa [15] of 8.25 µM. Further, the Activity result is “Dose-dependent effect” in the test on HeLa [6]; 3.79% with HeLa [7]; 13.79% in the test on HeLa [8]; 40.07% in the test on HeLa [9]; 36.27% in the test with HeLa [10]; 15.34% with HeLa [11]. The Activity in the test on HeLa [12] is on record as 20.62%; in the test with HeLa [13], 32.36%; in the test with HeLa [14] it was 28.61%.

On to `CCOC(=O)/C(CC(=O)c1cccc2c1C(=O)c1ccccc1C2=O)=N/NC(N)=S`, for which, in the test with Escherichia coli, the result was inactive. In the test with DNA [16], this compound came in with a Kb of 0.55 ×10⁹ /M. The result with DNA [1], in the test with HeLa [3], in the test on HeLa [4], in the test on HeLa [5], in the test with HeLa [7] and in the test with HeLa [8] was Active. For the same compound, the result in the test on HeLa [9], with HeLa [10], in the test on HeLa [11], in the test with HeLa [12], in the test with HeLa [13] and with HeLa [14] was Active. In addition, the concentration for half-maximal inhibition (IC50) in test [2] worked out at 20.5 µM; in the test on MRC5 it was 36.2 µM; in the test on A549 it was 29 µM; in the test on K562, 7.99 µM; with MDA-MB-361, 30.7 µM; in the test on MDA-MB-453, 13.6 µM. The compound also yielded an IC50 with HeLa [15] of 14.4 µM.

Consider `CCOC(=O)/C(CC(=O)c1cccc2c1C(=O)c1ccccc1C2=O)=N\NC(=S)Nc1ccc(C)cc1`, for which the result in the test with Escherichia coli was inactive. Also, in the test with DNA [16], the Kb is 2.91 ×10⁹ /M. The outcome in the test on DNA [1], in the test with HeLa [3], with HeLa [4], in the test on HeLa [5], in the test with HeLa [7] and in the test on HeLa [8] was Active. Moreover, the outcome in the test with HeLa [9], in the test with HeLa [10], in the test on HeLa [11], in the test on HeLa [12], in the test with HeLa [13] and in the test on HeLa [14] was Active. The IC50 in [2] is 41 µM; with MRC5 it was 30.3 µM; in the test on A549 it was 22.5 µM; in the test on K562 it was 3.97 µM; in the test on MDA-MB-361 it was 32.6 µM; with MDA-MB-453, 11.3 µM. This compound yielded an IC50 in the test with HeLa [15] of 21 µM.

Regarding `CCOC(=O)/C(CC(=O)c1cccc2c1C(=O)c1ccccc1C2=O)=N\NC(=S)Nc1ccccc1`, the outcome in the test on Escherichia coli was inactive. The Kb with DNA [16] was 9.3 ×10⁹ /M. For the same compound, the outcome in the test with DNA [1], in the test on HeLa [3], with HeLa [4] and in the test on HeLa [5] was Active. For the same compound, the concentration for half-maximal inhibition (IC50) came to 26.2 µM in [2]; 11.8 µM with MRC5; 9.89 µM with A549; 3.59 µM in the test on K562; 6.61 µM with MDA-MB-361; 6.91 µM with MDA-MB-453. For the same compound, the half-maximal inhibitory concentration (IC50) in the test on HeLa [15] turned out to be 8.19 µM. In addition, the Activity entry in the test on HeLa [6] was “Dose-dependent effect”; with HeLa [7] it was 7.61%; with HeLa [8] it was 19.4%; in the test with HeLa [9], 44.72%; in the test with HeLa [10], 23.74%; in the test with HeLa [11] it was 24.11%. For the same compound, the Activity came to 17.82% with HeLa [12], 44.66% in the test with HeLa [13] and 11.21% with HeLa [14].

In the case of `CC[n+]1c(-c2ccccc2)c2cc(N)ccc2c2ccc(N)cc21`, in the test with DNA [16], the Kb amounted to 7 ×10⁷ /M.

As to `CCCCNC(=S)N/N=C(/CC(=O)c1cccc2c1C(=O)c1ccccc1C2=O)C(=O)OCC`, in the test on Escherichia coli, the result was inactive. The result in the test with DNA [1], in the test on HeLa [3], in the test on HeLa [4], in the test on HeLa [5], in the test on HeLa [7] and in the test with HeLa [8] was Active. Further, the outcome in the test on HeLa [9], with HeLa [10], in the test on HeLa [11], in the test with HeLa [12], in the test on HeLa [13] and in the test on HeLa [14] was Active. For the same compound, the IC50 in test [2] was 25.8 µM; with MRC5, 21.1 µM; in the test with A549, 19.6 µM; with K562, 3.8 µM; in the test on MDA-MB-361, 30.8 µM; in the test on MDA-MB-453, 11.5 µM. The half-inhibitory concentration (IC50) with HeLa [15] is 10.9 µM.

The term IC50 denotes the concentration needed to halve the response being measured.
